The source of these data is ChEMBL document CHEMBL3817745, “Structure-Activity Relationship for the 4(3H)-Quinazolinone Antibacterials” (J Med Chem, 2016).

What is called MIC is the smallest concentration in the dilution series that meets the test's criterion for growth inhibition. High values mean weaker potency, low ones greater potency. The term IC50 denotes the concentration that inhibits the measured activity by half. The low end stands for greater potency, the high end for weaker potency.

Molecules are shown by their SMILES. Converted amounts (≈) assume the structure as drawn. The source made the active and inactive calls.

The test system of data set [1] is Staphylococcus aureus. In words: Antibacterial activity against methicillin-resistant Staphylococcus aureus NRS70 in ICR mouse neutropenic thigh infection model assessed as reduction in bacterial load at 20 mg/kg, sc tid administered every 8 hrs starting from 1 hr post infection and measured 7 hrs post last dose. Format: functional, organism-based. In short, it runs like this:
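Female ICR mice (n = 8 per group) made neutropenic with ip cyclophosphamide 200 mg/kg at 4 days and 1 day pre-infection; 100 μL NRS70 (~1×10^6 CFU/mL in brain–heart infusion) injected im into right thigh; sc doses at 1, 9, 17 h; thighs harvested at 24 h, homogenized, plated in triplicate on LB agar; log10 CFU/g.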

In data set [2] the test system is Staphylococcus aureus. In words: Antibacterial activity against Staphylococcus aureus COL expressing pbpA antisense plasmid assessed as increase in zone of inhibition after 18 to 20 hrs in presence of xylose. Format: functional, organism-based. In short, it runs like this: (§1)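 MRSA COL strains carrying pbpA, pbp2, mecA or pbp3 under antisense control were grown overnight on agar with 34 μg/mL chloramphenicol. Molten chloramphenicol agar with 0 or 50 mM xylose was seeded at 1×10^7 CFU/mL and set. Compound (10 μL) was spotted on the agar, and plates were incubated 36 °C for 18–20 h. Susceptibility with and without xylose induction was compared.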

Data set [3] relates to Staphylococcus aureus. In words: Antibacterial activity against Staphylococcus aureus COL expressing pbp2a antisense plasmid assessed as increase in zone of inhibition after 18 to 20 hrs in presence of xylose. Format: functional, organism-based. The method, boiled down: as §1
In data set [4] the test system is Staphylococcus aureus. In words: Antibacterial activity against Staphylococcus aureus COL expressing pbp2 antisense plasmid assessed as increase in zone of inhibition after 18 to 20 hrs in presence of xylose. Format: functional, organism-based. The method, boiled down:
as §1

Data set [5] concerns Staphylococcus aureus. In words: Antibacterial activity against Staphylococcus aureus COL expressing pbp3 antisense plasmid assessed as increase in zone of inhibition after 18 to 20 hrs in presence of xylose. Format: functional, organism-based. In short, it runs like this:
as §1

For data set [6], the system named is Staphylococcus aureus. In words: Antibacterial activity against methicillin-susceptible Staphylococcus aureus ATCC 29213 incubated for 16 to 20 hrs by microdilution method. Format: functional.
For another data set, the system named is Mus musculus. In words: AUC (0 to last) in ICR mouse peritonitis model infected with methicillin resistant Staphylococcus aureus ATCC 27660 at 5 mg/kg, iv administered as single dose measured up to 8 hrs by UPLC analysis. Format: ADME, organism-based. Set-up: dose 5 mg/kg, route intravenous, time 0 - last. The settings on record: in vivo. The method, boiled down:
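Fast PK: female ICR mice (n = 2 per time point) given single tail-vein iv injection at 5, 10 or 20 mg/kg in 25% DMSO/65% propylene glycol/10% water (2.5, 5 or 10 mg/mL); terminal cardiac blood at 5 min, 40 min, 2, 4, 8 h; plasma analysed by UPLC with internal standard calibration.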

Another data set deals with HepG2. In words: Cytotoxicity against human HepG2 cells incubated for 16 hrs by XTT assay. Format: cell-based. The note with it: HepG2, 16 h. In short, it runs like this: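 HepG2 cells were tested with an XTT viability read-out, in triplicate. IC50 was obtained by nonlinear regression.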
(In general: Formazan colour is commonly taken as a measure of viable cells.)

A short description of data set [7]: Hemolytic activity against human RBC at 64 ug/ml relative to control. The settings on record: erythrocyte. Format: ADME, cell-based, Erythrocyte. In short, it runs like this:
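Hemolysis was measured at a fixed 64 μg/mL on a 10% red-cell suspension from heparinized human blood. Triton-X served as the positive control, and results are given as percent hemolysis.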

For data set [8], the system named is Staphylococcus aureus. In words: Antibacterial activity against mecA-positive methicillin/oxacillin/tetracycline-resistant Staphylococcus aureus ATCC 27660 incubated for 16 to 20 hrs by microdilution method. Format: functional. On the technique in general: Dilution methods test growth across graded concentrations, often in twofold steps.
Data set [9] deals with Staphylococcus aureus. In words: Antibacterial activity against mecA-positive multidrug resistant Staphylococcus aureus COL NRS100 incubated for 16 to 20 hrs by microdilution method. Format: functional.
Data set [10] relates to Staphylococcus aureus. In words: Antibacterial activity against mecA-positive multidrug resistant Staphylococcus aureus NRS119 incubated for 16 to 20 hrs by microdilution method. Format: functional.
In data set [11] the test system is Staphylococcus aureus. In words: Antibacterial activity against mecA-positive multidrug resistant Staphylococcus aureus NRS120 incubated for 16 to 20 hrs by microdilution method. Format: functional.
Data set [12] relates to Staphylococcus aureus. In words: Antibacterial activity against vancomycin/methicillin-resistant Staphylococcus aureus VRS1 clinical isolate incubated for 16 to 20 hrs by microdilution method. Format: functional.
In data set [13] the test system is Staphylococcus aureus. In words: Antibacterial activity against vancomycin/methicillin-resistant Staphylococcus aureus VRS2 clinical isolate incubated for 16 to 20 hrs by microdilution method. Format: functional.
Data set [14] relates to Staphylococcus epidermidis. In words: Antibacterial activity against Staphylococcus epidermidis ATCC 35547 incubated for 16 to 20 hrs by microdilution method. Format: functional. In short, it runs like this:
(§2)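 CLSI broth microdilution. 2-fold serial dilutions were made in cation-adjusted Mueller–Hinton broth, with 5% lysed horse blood added for Streptococcus strains, in triplicate. Inoculum 5×10^5 CFU/mL. Plates incubated 36 °C for 16–20 h. MIC taken as the lowest concentration visibly inhibiting growth.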

In data set [15] the test system is Staphylococcus haemolyticus. In words: Antibacterial activity against Staphylococcus haemolyticus ATCC 29970 incubated for 16 to 20 hrs by microdilution method. Format: functional.
The subject of the next data set is Streptococcus oralis. In words: Antibacterial activity against Streptococcus oralis ATCC 9811 incubated for 16 to 20 hrs by microdilution method. Format: functional. In short, it runs like this:
as §2

The test system of a further data set is Streptococcus pyogenes. In words: Antibacterial activity against Streptococcus pyogenes ATCC 49399 incubated for 16 to 20 hrs by microdilution method. Format: functional. The method, boiled down:
as §2

For a further data set, the system named is Bacillus cereus. In words: Antibacterial activity against Bacillus cereus ATCC 13061 incubated for 16 to 20 hrs by microdilution method. Format: functional. In short, it runs like this: as §2
The test system of the next data set is Bacillus licheniformis. In words: Antibacterial activity against Bacillus licheniformis ATCC 12759 incubated for 16 to 20 hrs by microdilution method. Format: functional. In short, it runs like this: as §2
For data set [16], the system named is Enterococcus faecalis. In words: Antibacterial activity against methicillin-susceptible Enterococcus faecalis ATCC 29212 incubated for 16 to 20 hrs by microdilution method. Format: functional. The method, boiled down: as §2
For data set [17], the system named is Enterococcus faecalis. In words: Antibacterial activity against vancomycin-resistant Enterococcus faecalis 99 clinical isolate incubated for 16 to 20 hrs by microdilution method. Format: functional.
The subject of another data set is Enterococcus faecium. In words: Antibacterial activity against Enterococcus faecium NCTC 7171 incubated for 16 to 20 hrs by microdilution method. Format: functional. The method, boiled down: as §2
A further data set concerns Klebsiella pneumoniae. In words: Antibacterial activity against Klebsiella pneumoniae ATCC 700603 incubated for 16 to 20 hrs by microdilution method. Format: functional. The method, boiled down: as §2
A further data set relates to Acinetobacter baumannii. In words: Antibacterial activity against Acinetobacter baumannii ATCC 17961 incubated for 16 to 20 hrs by microdilution method. Format: functional. The method, boiled down: as §2
A further data set concerns Pseudomonas aeruginosa. In words: Antibacterial activity against Pseudomonas aeruginosa […] incubated for 16 to 20 hrs by microdilution method. Format: functional. In short, it runs like this:
as §2

Another data set has as its system Escherichia coli. In words: Antibacterial activity against Escherichia coli ATCC 25922 incubated for 16 to 20 hrs by microdilution method. Format: functional. In short, it runs like this:
as §2

A further data set deals with Klebsiella aerogenes. In words: Antibacterial activity against Enterobacter aerogenes ATCC 35029 incubated for 16 to 20 hrs by microdilution method. Format: functional. The method, boiled down: as §2

Regarding `C#Cc1ccc(/C=C/c2nc3ccccc3c(=O)n2-c2cccc(C(=O)O)c2)cc1`, the result in the data set on Staphylococcus aureus [1], with Staphylococcus aureus [2] and in the data set on Staphylococcus aureus [3] was Active. In addition, the result in the data set on Staphylococcus aureus [4] and in the data set on Staphylococcus aureus [5] was inactive.
On to `CS(=O)(=O)Nc1cccc(-n2c(/C=C/c3ccc(C#N)cc3)nc3ccccc3c2=O)c1`, for which the MIC in the data set with Staphylococcus aureus [6] turned out to be 0.004 µg/mL (≈ 0.00904 µM); in the data set with Staphylococcus aureus [8], 0.25 µg/mL (≈ 0.565 µM); in the data set with Staphylococcus aureus [9], 0.5 µg/mL (≈ 1.13 µM); against Staphylococcus aureus [10] it was 0.5 µg/mL (≈ 1.13 µM); against Staphylococcus aureus [11], 0.25 µg/mL (≈ 0.565 µM); in the data set with Staphylococcus aureus [12] it was 0.5 µg/mL (≈ 1.13 µM). For the same compound, the MIC against Staphylococcus aureus [13] is 0.125 µg/mL (≈ 0.282 µM); in data set [14], 0.125 µg/mL (≈ 0.282 µM); in data set [15], 0.125 µg/mL (≈ 0.282 µM); against Streptococcus oralis it was above 128 µg/mL; in the data set on Streptococcus pyogenes it was above 128 µg/mL; against Bacillus cereus, above 128 µg/mL. Also, the MIC was above 128 µg/mL in the data set with Bacillus licheniformis; above 128 µg/mL against Enterococcus faecalis [16]; 128 µg/mL (≈ 289 µM) in the data set with Enterococcus faecalis [17]; above 128 µg/mL against Enterococcus faecium; at least 16 µg/mL in the data set on Klebsiella pneumoniae; at least 16 µg/mL with Acinetobacter baumannii. Also, the MIC against Pseudomonas aeruginosa, with Escherichia coli and in the data set on Klebsiella aerogenes was at least 16 µg/mL each time. The same compound had an AUClast in the data set on Mus musculus of 31 µg·min/mL. For the same compound, half-maximal inhibition in the data set on HepG2 (IC50) required 33.4 µg/mL (≈ 75.5 µM). Besides, in [7], the Activity is reported as below 1%.
For the compound `N#Cc1ccc(/C=C/c2nc3ccccc3c(=O)n2-c2cccc(O)c2)cc1`, the minimum inhibitory concentration (MIC) came out at 0.03 µg/mL (≈ 0.0821 µM) in the data set on Staphylococcus aureus [6]; 0.5 µg/mL (≈ 1.37 µM) in the data set on Staphylococcus aureus [8]; 0.25 µg/mL (≈ 0.684 µM) against Staphylococcus aureus [9]; 0.125 µg/mL (≈ 0.342 µM) in the data set on Staphylococcus aureus [10]; 0.125 µg/mL (≈ 0.342 µM) against Staphylococcus aureus [11]; 0.5 µg/mL (≈ 1.37 µM) against Staphylococcus aureus [12]. Further, the MIC was 0.06 µg/mL (≈ 0.164 µM) against Staphylococcus aureus [13]; 0.125 µg/mL (≈ 0.342 µM) in data set [14]; 0.125 µg/mL (≈ 0.342 µM) in data set [15]; above 128 µg/mL against Streptococcus oralis; above 128 µg/mL in the data set with Streptococcus pyogenes; above 128 µg/mL in the data set with Bacillus cereus. For the same compound, the MIC against Bacillus licheniformis is above 128 µg/mL; in the data set on Enterococcus faecalis [16] it was 128 µg/mL (≈ 350 µM); against Enterococcus faecalis [17], 64 µg/mL (≈ 175 µM); against Enterococcus faecium it was above 128 µg/mL; in the data set with Klebsiella pneumoniae, at least 16 µg/mL; with Acinetobacter baumannii it was at least 16 µg/mL. Also, the MIC with Pseudomonas aeruginosa, against Escherichia coli and with Klebsiella aerogenes was at least 16 µg/mL in each case. The AUClast with Mus musculus came out at 26.8 µg·min/mL. For the same compound, in the data set on HepG2, the half-maximal inhibitory concentration (IC50) amounted to 53.6 µg/mL (≈ 147 µM). Besides, the Activity in data set [7] was below 1%.
As for `CC(=O)Nc1cccc(-n2c(/C=C/c3ccc(C#N)cc3)nc3ccccc3c2=O)c1`, the MIC in the data set with Staphylococcus aureus [6] worked out at 0.25 µg/mL (≈ 0.615 µM); with Staphylococcus aureus [8], 1 µg/mL (≈ 2.46 µM); in the data set on Staphylococcus aureus [9] it was 1 µg/mL (≈ 2.46 µM); in the data set with Staphylococcus aureus [12] it was 4 µg/mL (≈ 9.84 µM); against Staphylococcus aureus [13], 0.125 µg/mL (≈ 0.308 µM); in data set [14] it was 0.06 µg/mL (≈ 0.148 µM). In addition, the minimum inhibitory concentration (MIC) was above 128 µg/mL in the data set on Streptococcus oralis; above 128 µg/mL against Streptococcus pyogenes; above 128 µg/mL against Bacillus cereus; above 128 µg/mL against Bacillus licheniformis; 128 µg/mL (≈ 315 µM) in the data set on Enterococcus faecalis [16]; 64 µg/mL (≈ 157 µM) with Enterococcus faecalis [17]. The MIC with Enterococcus faecium is above 128 µg/mL; in the data set on Klebsiella pneumoniae it was at least 16 µg/mL; in the data set with Acinetobacter baumannii, at least 16 µg/mL; in the data set on Pseudomonas aeruginosa, at least 16 µg/mL; in the data set on Escherichia coli, at least 16 µg/mL; against Klebsiella aerogenes, at least 16 µg/mL. For the same compound, the AUClast in the data set on Mus musculus was determined as 38 µg·min/mL. In the data set on HepG2, the IC50 was 51 µg/mL (≈ 125 µM). Further, in [7], the Activity is below 1%.
